HNF4A DNA FP – change in binding of human HNF4 alpha to DNA; activity change, % at 10 µM; P41235; AID 1224865; actives 0.3% (n = 360,000); HNF4a-FITC DNA binding, fluorescence polarization, 1 h; in the data active = activity change above about 30%, passing the limit was not always enough
CSN deneddyl inh – CSN deneddylation inhibition; Q92905; actives 0.38% (n = 360,000); AID 651999; inhibition, % at 12.5 µM; Purified CSN, SCF-Nedd8-OG deneddylation, fluorescence polarization;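 active = pattern-corrected inhibition above about 35%, with an unprinted fluorescence ratio check between 0.5 and 1.5, limit read from the data, passing the limit was not always enough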;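 also: 0% = enzyme with substrate and 100% = substrate without enzyme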
Target sequence (Q92905 whole entry, looked up, one chain of several): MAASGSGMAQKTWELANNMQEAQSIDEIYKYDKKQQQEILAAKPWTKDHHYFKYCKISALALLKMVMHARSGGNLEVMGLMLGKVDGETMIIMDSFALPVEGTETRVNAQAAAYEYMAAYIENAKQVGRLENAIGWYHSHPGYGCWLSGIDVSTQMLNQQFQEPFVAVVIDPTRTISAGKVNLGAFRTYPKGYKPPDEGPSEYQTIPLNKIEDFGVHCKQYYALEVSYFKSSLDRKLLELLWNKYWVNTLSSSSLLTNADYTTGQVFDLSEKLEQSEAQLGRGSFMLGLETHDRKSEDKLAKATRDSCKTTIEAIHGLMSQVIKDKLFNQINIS
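Detection – fluorescence polarization · System – HEK293T-derived human Csn5 enzyme · Controls – substrate-only high control, full reaction low control · Timing – 90 min, room temperature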
TPT1 inh – blocks Candida albicans tRNA 2'-phosphotransferase. recombinant caTPT1, FP RNA substrate dephosphorylation. inhibition, % at 5 µM. actives 0.81% (n = 300,000). AID 1962;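 active = inhibition above the mean of all tested compounds plus 3 SD, set per screening campaign, cut at about 24% in these data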;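 also: plate controls were DMSO alone for no effect and ferristatin control at 100 nM for full effect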
IDE cell activ – activators of human insulin-degrading enzyme in cells. HEK cells, FAbeta-B cleavage, fluorescence polarization; 0% vehicle, 100% cell-free pure enzyme wells. activation, % at 5.96 µM. actives 0.073% (n = 340,000). AID 493087;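 active = activation above the mean of all tested compounds plus 3 SD, set per screening campaign, cut at about 17% in these data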
IDE inh – inhibitors of human insulin-degrading enzyme in cells; AID 434962; inhibition, % at 5.59 µM; HEK cells, FAbetaB cleavage, fluorescence polarization; P14735; actives 0.41% (n = 320,000);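 active = percent inhibition above the average of all tested compounds plus 3 SD, set per screening campaign, cut at about 16% in these data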;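 also: IDE supplied by intact live HEK cells; FP after avidin binding of uncleaved biotin substrate so inhibition keeps polarization high; 0% = DMSO wells and 100% = 60 µM reference IDE inhibitor Ii1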
Rpn11 inh – Rpn11 (human) deubiquitinase inhibition | O00487 | human 26S proteasome, Ub4-pepOG fluorescence polarization; 20S core pre-blocked with epoxomicin | inhibition, % at 20 µM | actives 0.59% (n = 360,000) | AID 588493;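 active = inhibition at 20 µM, scaled to each plate's controls, above about 33%, limit read from the data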
caTPT1 confirm – confirmation of Candida albicans TPT1 inhibitors. shares compounds with TPT1 inh. inhibition, % at 5 µM. recombinant caTPT1, fluorescence polarization, RNase T1 coupled. actives 74% (n = 2,400);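 active = inhibition above the primary screen limit, the mean inhibition of all tested compounds plus 3 SD, cut at about 25% in these data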
RNase T1 counter – blocks Aspergillus oryzae RNase T1, a TPT1 counter-screen | shares compounds with TPT1 inh | RNase T1 cleavage, fluorescence polarization, 1536-well | inhibition, % at 5 µM | actives 83% (n = 2,400);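 active = inhibition above the solvent-only control well mean plus 3 SD, limit set per screening run, cut at about 23% in these data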;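 also: plate controls were DMSO wells with enzyme for no effect and wells without RNase T1 for full effect; inhibitors block cleavage so intact labeled substrate keeps polarization high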
Target sequence (P00651 whole entry, looked up): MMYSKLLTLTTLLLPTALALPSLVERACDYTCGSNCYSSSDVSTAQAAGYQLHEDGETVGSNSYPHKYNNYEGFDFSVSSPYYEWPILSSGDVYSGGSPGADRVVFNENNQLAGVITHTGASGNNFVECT
IDE cell inh cf – confirmation of human insulin-degrading enzyme inhibitors in cells; shares compounds with IDE inh; HEK cells, FAbetaB cleavage, fluorescence polarization; inhibition, % at 5.59 µM; actives 51% (n = 1,200); AID 435028;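 active = mean inhibition across triplicate wells above the cutoff set by the earlier primary insulin-degrading enzyme screen, cut at about 16% in these data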;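 also: 0% = DMSO wells and 100% = 60 µM reference IDE inhibitor Ii1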
HEK cytotox – HEK cell cytotoxicity, counter-screen for IDE inhibitors. shares compounds with IDE inh. actives 28% (n = 1,200). inhibition, % at 5.59 µM. HEK293 cytotoxicity, ATP luminescence. AID 449730; in the data active = inhibition above about 22%;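 also: 0% = vehicle wells and 100% = reference cytotoxic drug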
Rpn11 confirm – confirmation of human proteasome Rpn11 inhibitors. shares compounds with Rpn11 inh. inhibition, % at 20 µM. purified human 26S proteasome, Ub4-pepOG fluorescence polarization; proteasome pretreated with epoxomicin. actives 29% (n = 1,900)
MMP-2 counter-1 – counter-screen for RPN11 inhibitors: inhibition of human MMP-2. shares compounds with Rpn11 inh. recombinant MMP-2, FRET peptide cleavage fluorescence. inhibition, % at 20 µM. actives 4% (n = 1,900);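 also: human MMP-2 activated beforehand with APMA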
Thrombin FP – thrombin (bovine) inhibition counter-screen | shares compounds with Rpn11 inh | bovine thrombin cleavage of Ub4-pepOG, fluorescence polarization | inhibition, % at 20 µM | actives 13% (n = 1,900) | AID 602333;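 active = mean inhibition at least 40% at 20 µM, or signal 3 deviations below plate average, so some actives read negative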;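 also: plate controls were thrombin with DMSO for no effect and buffer wells lacking thrombin for full effect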
CSN5 deneddyl – Csn5 (human) deneddylation inhibition, single-concentration validation | shares compounds with CSN deneddyl inh | Csn5 deneddylation of SCF-Nedd8OG, fluorescence polarization, 90 min | inhibition, % at 16.6 µM | actives 62% (n = 540) | AID 720654; in the data active = inhibition above about 50%;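 also: 0% = DMSO with enzyme and 100% = no enzyme wells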
MMP-2 counter-2 – blocks human MMP-2 in a CSN deneddylation counter-screen. recombinant MMP-2, FRET substrate fluorescence, 60 min. inhibition, % at 16.6 µM. actives 33% (n = 540). shares compounds with CSN deneddyl inh;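 active = corrected plate-normalized z-score of 5 or more, or -5 or less, or inhibition of 15% or more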;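 also: plate controls were DMSO wells with enzyme for no effect and buffer wells lacking MMP-2 for full effect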
Thrombin counter – counter-screen for CSN deneddylation inhibitors: bovine thrombin inhibition. inhibition, % at 16.6 µM. AID 720656. actives 49% (n = 540). bovine thrombin cleavage of Ub4-pepOG, fluorescence polarization. shares compounds with CSN deneddyl inh;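 active = inhibition at or above a set limit, with a fluorescence interference ratio between 0.5 and a set maximum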
Active calls of the source: *; / = not tested or not shown; + = active, no number. An excerpt weighted towards active compounds, which were near 1.7% of everything screened. Rule as the data show it, unless noted: active = inhibition above about 40%; inactive = the rest.

SMILES | HNF4A DNA FP | CSN deneddyl inh | TPT1 inh | IDE cell activ | IDE inh | Rpn11 inh | caTPT1 confirm | RNase T1 counter | Rpn11 confirm | MMP-2 counter-1 | Thrombin FP | MMP-2 counter-2 | Thrombin counter | others
CCN(CC)c1ccc(/C=C2\C(=O)NC(=O)N(Cc3ccco3)C2=O)cc1 | 4.8 | 53.9* | 37.8* | -4.2 | 4.7 | 17.9 | 93.1* | 111.7* | / | / | / | -6.2 | 9.3 | CSN5 deneddyl=85.0*
Cn1c(O)c(/C=C/C=Nc2ccccc2)c(=O)n(C)c1=S | 95.0* | 75.0* | 133.7* | -17.1 | 27.3* | 118.1* | 66.6* | 74.3* | 113.0* | -73.8 | + | -100.4* | -1.4 | IDE cell inh cf=44.6*;HEK cytotox=4.6
CCCCN1C(=O)/C(=C/c2ccc(N(C)C)cc2)C(=O)N(Cc2ccco2)C1=O | 19.6 | 131.9* | 149.6* | -10.2 | 3.9 | / | 109.9* | 116.0* | / | / | / | 3.7 | 13.8 | CSN5 deneddyl=85.8*
O=c1[nH]c(CN2CC=C(c3ccccc3)CC2)nc2scc(-c3ccccc3)c12 | 21.5 | 5.9 | 54.4* | 6.4 | 0.1 | 49.9* | 31.9* | 45.1* | 57.6* | -19.5 | 16.0 | / | /
CCOC(=O)c1cncn1[C@H](C)c1ccccc1 | / | / | -4.4 | / | 0.3 | / | / | / | / | / | / | / | /
COc1ccc(CN2C(=O)NC(=O)/C(=C/c3cc(OC)c(OC)c(OC)c3)C2=O)cc1 | -1.6 | 5.2 | 20.5 | -0.9 | 2.0 | 6.5 | / | / | / | / | / | / | /
CC(C)CN1CCN(Cc2ccc(C(F)(F)F)cc2)CC1CCO (stereo not drawn) | 0.8 | 0.9 | -3.5 | 3.4 | -1.1 | -4.6 | / | / | / | / | / | / | /
COc1ccc(CN2C(=O)NC(=O)/C(=C/c3ccoc3)C2=O)cc1 | 16.1 | 160.6 | 174.5* | -35.0 | 26.6* | 186.4* | 18.8 | 32.1* | 96.4* | 43.9* | 10.1 | / | / | IDE cell inh cf=9.3;HEK cytotox=3.6
Cn1c(O)c(C=Nc2ccc(Br)cc2)c(=O)n(C)c1=O | -3.8 | 3.2 | -2.5 | 0.1 | 3.7 | 5.4 | / | / | / | / | / | / | /
CCN(CC)c1ccc(/C=C2/C(=O)NC(=O)N(CC3CCCO3)C2=O)cc1 (stereo not drawn) | -0.6 | -8.2 | -11.9 | -3.9 | 5.7 | -41.3 | / | / | / | / | / | / | /
CN(C(=O)CN1CC=C(c2ccccc2)CC1)c1c(N)n(Cc2ccccc2)c(=O)[nH]c1=O | 0.2 | -8.5 | 3.0 | 2.1 | -2.1 | 5.0 | / | / | / | / | / | / | /
O=c1[nH]c(=O)n(-c2cccc3ccccc23)c(O)c1/C=N/N1CCCCC1c1cccnc1 (stereo not drawn) | 33.4* | 26.9 | 50.5* | 1.0 | 6.7 | 43.7* | 67.1* | 80.6* | 90.1* | 25.7 | 66.7* | / | /
